Source: ChEMBL document CHEMBL2150921, “Synthesis, structure-activity relationships, and docking studies of N-phenylarylformamide derivatives (PAFAs) as non-nucleoside HIV reverse transcriptase inhibitors” (Eur J Med Chem, 2012)

Key:
[1] = Therapeutic index, ratio of CC50 for human C8166 cells to EC50 for HIV1 A17 harbouring RT K103N/Y181C mutant infected in human C8166 cells; type: cell-based; settings: read-out: Ratio CC50/EC50
In short: (§1)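 CC50 from MTT assay on uninfected C8166 cells (A570/630, dose-response curve, 50% viable cell reduction) divided by EC50 from 3-day syncytium reduction assay in C8166 cells (4 × 10⁵/mL) infected at M.O.I 0.06; syncytia scored microscopically. Values are means of at least two separate experiments.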

[2] = target: Human immunodeficiency virus type 1 reverse transcriptase (Human immunodeficiency virus 1, UniProt Q72547); test: Inhibition of wild type HIV1 reverse transcriptase activity using poly (rA)/oligo (dT)15 homopolymer template after 1 hr by ELISA
In short: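 Wild-type RT; oligo(dT) immobilized on plates, poly(rA) template, biotin-11-dUTP incorporation. Reaction: 50 mM Tris-HCl pH 8.3, 3 mM MgCl2, 75 mM KCl, 5 mM DTT, 0.13 mg/mL BSA, […]; 37 °C, 1 h. Detection by streptavidin-alkaline phosphatase and PNPP (30 min, 37 °C), stopped with 0.5 M NaOH.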

[3] = tested on: Human immunodeficiency virus 1; test: Antiviral activity against wild type HIV1 3B infected in human C8166 cells assessed as protection against virus-induced cytopathic effect after 3 days by syncytium reduction assay; type: functional, organism-based; settings: Human immunodeficiency virus 1, 3B, C8166, 72 h
In short: (§2)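 C8166 cells (4 × 10⁵/mL) infected at MOI 0.06 in presence of graded compound concentrations; AZT and GW678248 as drug controls. After 3 days culture, syncytia (multinucleated giant cells) counted under inverted microscope; EC50 taken as concentration blocking 50% syncytium formation. Mean of at least two separate experiments.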

C8166 = test: Cytotoxicity against human C8166 cells assessed as decrease in cell viability by MTT assay; type: functional
In short: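 Uninfected C8166 cells exposed to compound; viability read by MTT colorimetric assay at A570/630. CC50, the concentration reducing viable cells by 50%, taken from dose-response curve. Mean of at least two separate experiments.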

[4] = tested on: Human immunodeficiency virus 1; test: Antiviral activity against HIV1 A17 harbouring RT K103N/Y181C mutant infected in human C8166 cells assessed as protection against virus-induced cytopathic effect after 3 days by syncytium reduction assay; type: functional, organism-based; settings: Human immunodeficiency virus 1, A17, C8166, 72 h
In short: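 C8166 cells (4 × 10⁵/mL) infected at M.O.I 0.06 in the presence of various compound concentrations; cultured 3 days, syncytia (multinucleated giant cells) scored under inverted microscope; EC50 = concentration blocking syncytia formation by 50%. AZT and GW678248 as drug controls. Mean of at least two separate experiments.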

[5] = Therapeutic index, ratio of CC50 for human C8166 cells to EC50 for wild type HIV1 3B infected in human C8166 cells; type: cell-based; settings: C8166 cells infected with wild type HIV1 3B, read-out: Ratio CC50/EC50; in short: as §1
[6] = tested on: Human immunodeficiency virus 2; test: Antiviral activity against HIV2 ROD infected in human C8166 cells assessed as protection against virus-induced cytopathic effect after 3 days by syncytium reduction assay; type: functional, organism-based; settings: Human immunodeficiency virus 2, ISOLATE ROD, C8166, 72 h; in short: as §2

Cc1cc(S(N)(=O)=O)ccc1NC(=O)COc1ccc(Cl)cc1C(=O)c1cc(Cl)cc(C#N)c1
selectivity ratio [1]: > 1.37e+06 | IC50 [2]: 0.00269 µM | EC50 [3]: 0.000103 µM | CC50 (C8166): > 387 µM | EC50 [4]: 0.00028 µM

Cc1cc(S(N)(=O)=O)ccc1NC(=O)COc1ccc(Cl)cc1NC(=O)c1cccc(Cl)c1
selectivity ratio [5]: 18700 | selectivity ratio [1]: 39.9 | EC50 [6]: 52.5 µM | EC50 [3]: 0.00319 µM | CC50 (C8166): 59.7 µM | EC50 [4]: 1.49 µM

Cc1cc(S(N)(=O)=O)ccc1NC(=O)COc1ccc(Cl)cc1NC(=O)c1ccccc1
selectivity ratio [5]: 56500 | selectivity ratio [1]: 130 | EC50 [6]: 72.1 µM | EC50 [3]: 0.00367 µM | CC50 (C8166): 207 µM | EC50 [4]: 1.59 µM

Cc1cc(S(N)(=O)=O)ccc1NC(=O)COc1ccc(Cl)cc1NC(=O)c1ccccc1C
selectivity ratio [5]: 3750 | selectivity ratio [1]: 29.4 | EC50 [6]: 55.5 µM | EC50 [3]: 0.0179 µM | CC50 (C8166): 67.3 µM | EC50 [4]: 2.29 µM

Cc1cccc(C(=O)Nc2cc(Cl)ccc2OCC(=O)Nc2ccc(S(N)(=O)=O)cc2C)c1
selectivity ratio [5]: 36200 | selectivity ratio [1]: 115 | EC50 [6]: 29.6 µM | EC50 [3]: 0.00146 µM | CC50 (C8166): 52.9 µM | EC50 [4]: 0.46 µM

Cc1ccc(C(=O)Nc2cc(Cl)ccc2OCC(=O)Nc2ccc(S(N)(=O)=O)cc2C)cc1
selectivity ratio [5]: 10600 | selectivity ratio [1]: 58.2 | EC50 [6]: 57.3 µM | EC50 [3]: 0.0051 µM | CC50 (C8166): 54.2 µM | EC50 [4]: 0.93 µM

Cc1cc(S(N)(=O)=O)ccc1NC(=O)COc1ccc(Cl)cc1NC(=O)c1cccc(F)c1
selectivity ratio [5]: 68800 | selectivity ratio [1]: 239 | EC50 [6]: 186 µM | EC50 [3]: 0.00353 µM | CC50 (C8166): 243 µM | EC50 [4]: 1.02 µM

Cc1cc(S(N)(=O)=O)ccc1NC(=O)COc1ccc(Cl)cc1NC(=O)c1ccccc1[N+](=O)[O-]
selectivity ratio [5]: 185000 | selectivity ratio [1]: 188 | EC50 [6]: 11.8 µM | EC50 [3]: 0.0003 µM | CC50 (C8166): 54.8 µM | EC50 [4]: 0.29 µM

Cc1cc(S(N)(=O)=O)ccc1NC(=O)COc1ccc(Cl)cc1NC(=O)c1cccc([N+](=O)[O-])c1
selectivity ratio [5]: 89400 | selectivity ratio [1]: 128 | EC50 [6]: 36.1 µM | EC50 [3]: 0.00066 µM | CC50 (C8166): 58.8 µM | EC50 [4]: 0.46 µM

Cc1cc(S(N)(=O)=O)ccc1NC(=O)COc1ccc(Cl)cc1NC(=O)c1cccc(C(F)(F)F)c1
selectivity ratio [5]: 82 | selectivity ratio [1]: 2.34 | EC50 [6]: 81.3 µM | EC50 [3]: 1.51 µM | CC50 (C8166): 124 µM | EC50 [4]: 52.9 µM

COc1ccc(C(=O)Nc2cc(Cl)ccc2OCC(=O)Nc2ccc(S(N)(=O)=O)cc2C)cc1
selectivity ratio [5]: 340 | selectivity ratio [1]: 3.85 | EC50 [6]: 58.8 µM | EC50 [3]: 0.204 µM | CC50 (C8166): 69.5 µM | EC50 [4]: 18.1 µM

Cc1ccc(C(=O)Nc2cc(Cl)ccc2OCC(=O)Nc2ccc(S(N)(=O)=O)cc2C)c(C)c1
selectivity ratio [5]: 85300 | selectivity ratio [1]: 543 | EC50 [6]: 41.4 µM | EC50 [3]: 0.00056 µM | CC50 (C8166): 47.6 µM | EC50 [4]: 0.09 µM

Cc1ccc(C)c(C(=O)Nc2cc(Cl)ccc2OCC(=O)Nc2ccc(S(N)(=O)=O)cc2C)c1
selectivity ratio [5]: 213000 | selectivity ratio [1]: 560 | EC50 [6]: 27.7 µM | EC50 [3]: 0.00037 µM | CC50 (C8166): 79.7 µM | EC50 [4]: 0.14 µM

Cc1ccc(C(=O)Nc2cc(Cl)ccc2OCC(=O)Nc2ccc(S(N)(=O)=O)cc2C)cc1C
selectivity ratio [5]: 261000 | selectivity ratio [1]: 836 | IC50 [2]: 0.00114 µM | EC50 [6]: 4.37 µM | EC50 [3]: 0.00032 µM | CC50 (C8166): 84.1 µM | EC50 [4]: 0.1 µM

Cc1cc(C)cc(C(=O)Nc2cc(Cl)ccc2OCC(=O)Nc2ccc(S(N)(=O)=O)cc2C)c1
selectivity ratio [5]: 31300 | selectivity ratio [1]: 110 | EC50 [6]: 25.9 µM | EC50 [3]: 0.00116 µM | CC50 (C8166): 36.5 µM | EC50 [4]: 0.33 µM

Cc1cc(S(N)(=O)=O)ccc1NC(=O)COc1ccc(Cl)cc1NC(=O)c1ccc(Cl)cc1Cl
selectivity ratio [5]: 20600 | selectivity ratio [1]: 187 | EC50 [6]: 14.4 µM | EC50 [3]: 0.00297 µM | CC50 (C8166): 61.1 µM | EC50 [4]: 0.33 µM

Cc1cc(S(N)(=O)=O)ccc1NC(=O)COc1ccc(Cl)cc1NC(=O)c1cc(Cl)ccc1Cl
selectivity ratio [5]: 18000 | selectivity ratio [1]: 100 | EC50 [6]: 21.6 µM | EC50 [3]: 0.00234 µM | CC50 (C8166): 42.1 µM | EC50 [4]: 0.42 µM

Cc1cc(S(N)(=O)=O)ccc1NC(=O)COc1ccc(Cl)cc1NC(=O)c1ccc(Cl)c(Cl)c1
selectivity ratio [5]: 3060 | selectivity ratio [1]: 138 | EC50 [6]: 55.5 µM | EC50 [3]: 0.0514 µM | CC50 (C8166): 158 µM | EC50 [4]: 1.14 µM

Cc1cc(S(N)(=O)=O)ccc1NC(=O)COc1ccc(Cl)cc1NC(=O)c1cc(Cl)cc(Cl)c1
selectivity ratio [5]: 271000 | selectivity ratio [1]: 268 | EC50 [6]: 18 µM | EC50 [3]: 0.00027 µM | CC50 (C8166): 72.4 µM | EC50 [4]: 0.27 µM

Cc1cc(S(N)(=O)=O)ccc1NC(=O)COc1ccc(Cl)cc1NC(=O)c1cc(Cl)cc(Br)c1
selectivity ratio [5]: 37 | selectivity ratio [1]: 4.11 | EC50 [6]: 61.5 µM | EC50 [3]: 3.09 µM | CC50 (C8166): 114 µM | EC50 [4]: 27.8 µM

Cc1cc(S(N)(=O)=O)ccc1NC(=O)COc1ccc(Cl)cc1NC(=O)c1cc(Br)cc(Br)c1
selectivity ratio [5]: 1950 | selectivity ratio [1]: 64.7 | EC50 [6]: 56.5 µM | EC50 [3]: 0.0459 µM | CC50 (C8166): 89.7 µM | EC50 [4]: 1.39 µM

Cc1cc(S(N)(=O)=O)ccc1NC(=O)COc1ccc(Cl)cc1NC(=O)c1cc(Cl)cc(C#N)c1
selectivity ratio [5]: 136000 | selectivity ratio [1]: 454 | IC50 [2]: 0.00205 µM | EC50 [6]: 23.2 µM | EC50 [3]: 0.00096 µM | CC50 (C8166): 131 µM | EC50 [4]: 0.29 µM

Cc1cc(S(N)(=O)=O)ccc1NC(=O)COc1ccc(Cl)cc1NC(=O)/C=C/c1ccccc1
selectivity ratio [5]: 2 | selectivity ratio [1]: 1.06 | EC50 [6]: 77.5 µM | EC50 [3]: 95.4 µM | CC50 (C8166): 163 µM | EC50 [4]: 154 µM

Cc1cc(S(N)(=O)=O)ccc1NC(=O)COc1ccc(Cl)cc1NC(=O)Cc1c(Cl)cccc1Cl
selectivity ratio [5]: > 2 | selectivity ratio [1]: > 1.49 | EC50 [6]: 160 µM | EC50 [3]: 249 µM | CC50 (C8166): > 359 µM | EC50 [4]: 241 µM

Cc1cc(S(N)(=O)=O)ccc1NC(=O)COc1ccc(Cl)cc1NC(=O)c1cccc2ccccc12
selectivity ratio [5]: > 3500 | selectivity ratio [1]: > 17.7 | EC50 [6]: 97.7 µM | EC50 [3]: 0.109 µM | CC50 (C8166): > 382 µM | EC50 [4]: 21.5 µM

Cc1cc(S(N)(=O)=O)ccc1NC(=O)COc1ccc(Cl)cc1NC(=O)c1ccc2ccccc2c1
selectivity ratio [5]: 373 | selectivity ratio [1]: 4.22 | EC50 [6]: 31.6 µM | EC50 [3]: 0.101 µM | CC50 (C8166): 37.6 µM | EC50 [4]: 8.91 µM

Cc1cn([C@H]2C[C@H](N=[N+]=[N-])[C@@H](CO)O2)c(=O)[nH]c1=O [ZIDOVUDINE]
selectivity ratio [5]: 422000 | selectivity ratio [1]: 216000 | CC50 (C8166): 4910 µM
